Test results published in article PMC10840928 (Chemistry (Weinheim an der Bergstrasse, Germany), 2023).

Assays:
[1] = molecular target: Aβ42 oligomers and fibrils (Homo sapiens, UniProt P05067); experiment: Fluorescence turn-on with Aβ42 fibrils and oligomers; type: binding; details: 5 μM compound, 25 μM Aβ42 species, PBS; for maximum emission wavelength in the presence of Aβ aggregates: for DCM-OH-2-MT the LE peak; for fluorescence turn-on effect with Aβ aggregates: excitation 470 nm
[2] = Viscosity sensitivity measurement; type: physicochemical; details: 10 μM, ethylene glycol/glycerol mixtures
Outline: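 Mixed until no layering, then fluorescence intensity recorded. log I plotted against log η and fitted by linear regression (log I = x log η + A). Slope x taken as sensitivity.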

[3] = tested on: Aβ aggregates in 5xFAD mice; experiment: Real-time in vivo NIR fluorescence imaging; parameters: species or system mouse; details: 5 mg/kg
Aβ42 peptide = Aβ42 peptide (Homo sapiens, UniProt P05067); experiment: In vitro Aβ42 aggregation monitoring; type: binding; details: 25 μM peptide, 5 μM probe, 37 °C, 0-40 h
Chain of Aβ42 peptide (P05067 672-713 limits assumed): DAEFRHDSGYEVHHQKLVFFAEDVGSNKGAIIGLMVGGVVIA

[4] = molecular target: Aβ aggregates in 5xFAD mouse brain sections (Homo sapiens, UniProt P05067); experiment: Histological staining of 5xFAD mouse brain sections, colocalization with ThS; details: 9-month-old 5xFAD brain sections, 10 μM compound, 2.5 μM ThS
Chain of Aβ aggregates in 5xFAD mouse brain sections (P05067 672-711 limits assumed): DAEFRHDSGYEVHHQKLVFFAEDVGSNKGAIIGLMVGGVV

[5] = pKa by UV-vis spectrophotometric titration; type: physicochemical; details: pH 3-11, I = 0.1 M NaCl
Outline: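 About 20 μM test compound in 0.1 M NaCl titrated with small aliquots of 0.2 M NaOH, from low to high pH (3–11). Run at room temperature under moist N2 flow until spectra stopped changing, giving about 30 UV-vis spectra per compound. Constants fitted with HypSpec. Largest pKa assigned to the phenol O-H.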

[6] = Job's plot analysis of Cu; type: physicochemical; details: PBS pH 7.4, total 30 μM
Outline: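 Test compound and Cu(II) mixed in PBS pH 7.4, Cu from 0 to 100 mol %, combined concentration fixed at 30 μM. Equilibrated at least 5 min at room temperature. UV-vis spectra recorded, and stoichiometry read from the break point of the plot versus Cu mole fraction.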

[7] = tested on: human neuroblastoma (SH-SY5Y) cells; experiment: Alamar Blue cytotoxicity, SH-SY5Y cells; type: cell-based; details: 40 h treatment
Outline: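 After seeding at 2.0 × 10⁴/well and 24 h growth, medium changed to MEM/F-12 (1:1)/N-2 for 1 h. Cells exposed 40 h to test compound at varying concentrations. Alamar Blue incubation 90 min at 37 °C, then fluorescence measured at 590 nm with 560 nm excitation.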

[8] = tested on: mouse neuroblastoma (N2A) cells; experiment: Alamar Blue cytotoxicity, N2A cells; type: cell-based; details: 40 h treatment
Outline: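 Cells seeded at 2.0 × 10⁴/well and grown 24 h. Medium switched to DMEM/N-2 for 1 h, then test compound added at a range of concentrations for 40 h. Alamar Blue added and incubated 90 min at 37 °C. Fluorescence read at 590 nm (excitation 560 nm).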

Chain of Aβ42 oligomers and fibrils (P05067 672-713 limits assumed): as the sequence (P05067 672-713 limits assumed) above

SMILES | maximum emission wavelength in the presence of Aβ aggregates [1] | fluorescence response during Aβ42 aggregation (Aβ42 peptide) | labeling pattern of Aβ aggregates on brain sections [4] | pKa of the phenol O-H (largest pKa value) [5] | stoichiometry of Cu(II)-ligand complexation in solution [6] | fluorescence turn-on effect with Aβ aggregates [1] | further results
CN1CCN(C)CCN(Cc2cc(/C=C/C=C/C3=CC(=C(C#N)C#N)c4ccccc4O3)cc(CN3CCN(C)CCN(C)CC3)c2O)CC1 [DCM-OH-2-DT] | about 730 nm | more significant fluorescence increases at the early stage | bind to the peripheral region of the Aβ aggregates | 9.35 | only the 1:1 ligand-to-Cu complexes | – | viscosity sensitivity (x value) [2]: lowest viscosity sensitivity; brain NIR fluorescence signal, AD mice vs WT mice ([3]; 7-month-old 5xFAD vs WT, 5-, 15-, 30-min post injection): significantly higher fluorescence signal in AD mice; time to maximum brain fluorescence signal after injection ([3]; jugular vein injection, 7-month-old mice): about 15 min
N#CC(C#N)=C1C=C(/C=C/C=C/c2ccc(O)cc2)Oc2ccccc21 [DCM-OH-2] | 620 nm | more significant fluorescence increases at the early stage | binding to the identical core regions of the Aβ aggregates | 11.73 | – | significant fluorescence turn-on effect | cytotoxicity [7]: slightly more toxic than the others; cytotoxicity [8]: slightly more toxic than the others
CN1CCN(C)CCN(Cc2cc(/C=C/C3=CC(=C(C#N)C#N)c4ccccc4O3)ccc2O)CC1 [DCM-OH-1-MT] | ~ 650 nm | – | – | – | mixture of 1:1 and 2:1 ligand-to-Cu complexes | fluorescence enhancement | –
Cc1ccc2c(c1)sc(-c1ccc(N(C)C)cc1)[n+]2C [ThT, Thioflavin T, reference compound] | – | minimal fluorescence enhancement from 0–10 h | – | – | – | – | –
CN1CCN(C)CCN(Cc2cc(/C=C/C3=CC(=C(C#N)C#N)c4ccccc4O3)cc(CN3CCN(C)CCN(C)CC3)c2O)CC1 [DCM-OH-1-DT] | ~ 650 nm | – | – | – | mixture of 1:1 and 2:1 ligand-to-Cu complexes | fluorescence enhancement | –
CN1CCN(C)CCN(Cc2cc(/C=C/C=C/C3=CC(=C(C#N)C#N)c4ccccc4O3)ccc2O)CC1 [DCM-OH-2-MT] | 620 nm | – | bind to the peripheral region of the Aβ aggregates | – | – | – | second emission peak (ESIPT emission) in the presence of Aβ aggregates [1]: 730 nm
